Results published in ChEMBL document CHEMBL4680121, “Development of (4-methoxyphenyl)-1H-tetrazol-5-amine regioisomers as a new class of selective antitubercular agents” (Eur J Med Chem, 2020).

How the values were obtained:
Format in all cases: functional
Staphylococcus aureus [1] = test: Antibacterial activity against Staphylococcus aureus NCTC 4163 assessed as bacterial growth inhibition measured after 18 hrs by two-fold serial microdilution method
How it was run: (§1)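 Two-fold serial broth microdilution in MH II medium following modified CLSI procedures. Compounds were dissolved in DMSO and diluted in medium to at most 1% solvent, tested from 0.03125 to 512 μg/ml. Final inoculum 10^6 CFU/ml. MIC was taken as the lowest concentration with no visible growth after 18 h at 35 °C.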

Klebsiella pneumoniae = test: Antibacterial activity against Klebsiella pneumoniae ATCC 10031 assessed as bacterial growth inhibition measured after 18 hrs by two-fold serial microdilution method; how it was run: as §1
[2] = system: Staphylococcus epidermidis; test: Antibacterial activity against Staphylococcus epidermidis ATCC 12228 assessed as bacterial growth inhibition measured after 18 hrs by two-fold serial microdilution method; how it was run: as §1
[3] = system: Mycobacterium tuberculosis; test: Antitubercular activity against Mycobacterium tuberculosis Spec.192 assessed as inhibition of microbial growth by classical test tube method
How it was run: (§2)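 Classical test-tube serial dilution in Youmans' modified Proskauer–Beck liquid medium with 10% bovine serum. Inoculum came from 14-day-old cultures. Compounds were given as DMSO solutions (stock 10 mg/ml), diluted geometrically in medium to 3.1–100 µg/ml, and incubated at 37 °C. MIC is the minimum concentration inhibiting growth relative to a no-compound control.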

Proteus vulgaris = test: Antibacterial activity against Proteus vulgaris NCTC 4635 assessed as bacterial growth inhibition measured after 18 hrs by two-fold serial microdilution method; how it was run: as §1
[4] = system: Staphylococcus epidermidis; test: Antibacterial activity against Staphylococcus epidermidis ATCC 1457 assessed as bacterial growth inhibition measured after 18 hrs by two-fold serial microdilution method; how it was run: as §1
[5] = system: Staphylococcus epidermidis; test: Antibacterial activity against Staphylococcus epidermidis ATCC 35984/RP62A assessed as bacterial growth inhibition measured after 18 hrs by two-fold serial microdilution method; how it was run: as §1
Pseudomonas aeruginosa [6] = test: Antibacterial activity against Pseudomonas aeruginosa NCTC 6749 assessed as bacterial growth inhibition measured after 18 hrs by two-fold serial microdilution method; how it was run: as §1
Escherichia coli = test: Antibacterial activity against Escherichia coli ATCC 25922 assessed as bacterial growth inhibition measured after 18 hrs by two-fold serial microdilution method; how it was run: as §1
[7] = system: Mycobacterium tuberculosis; test: Antitubercular activity against Mycobacterium tuberculosis H37Rv ATCC 25618 assessed as inhibition of microbial growth by classical test tube method; how it was run: as §2
Staphylococcus aureus [8] = test: Antibacterial activity against Staphylococcus aureus ATCC 6538 assessed as bacterial growth inhibition measured after 18 hrs by two-fold serial microdilution method; how it was run: as §1
Pseudomonas aeruginosa [9] = test: Antibacterial activity against Pseudomonas aeruginosa PAO1 assessed as bacterial growth inhibition measured after 18 hrs by two-fold serial microdilution method; how it was run: as §1

**Q.** How did the MIC (Staphylococcus aureus [1]) turn out when COc1ccc(NC(=S)Nc2ccc(Cl)cc2)cc1 was run?
**A.** Its MIC is over 256 µg/mL.

**Q.** What about the MIC (Klebsiella pneumoniae) of the same compound?
**A.** Its MIC is over 256 µg/mL.

**Q.** And the MIC [2]?
**A.** Its MIC is over 256 µg/mL.

**Q.** And the MIC [3]?
**A.** The MIC was 50 µg/mL.

**Q.** And the MIC (Proteus vulgaris)?
**A.** The MIC was over 256 µg/mL.

**Q.** What about the MIC [4] of the same compound?
**A.** Its MIC is over 256 µg/mL.

**Q.** And the MIC [5]?
**A.** The MIC was over 256 µg/mL.

**Q.** What about the MIC (Pseudomonas aeruginosa [6]) of the same compound?
**A.** Its MIC is over 256 µg/mL.

**Q.** And the MIC (Escherichia coli)?
**A.** Its MIC is over 256 µg/mL.

**Q.** What about the MIC [7] of the same compound?
**A.** Its MIC is 50 µg/mL.

**Q.** What about the MIC (Staphylococcus aureus [8]) of the same compound?
**A.** Its MIC is over 256 µg/mL.

**Q.** What about the MIC (Pseudomonas aeruginosa [9]) of the same compound?
**A.** The MIC was over 256 µg/mL.

**Q.** With COc1ccc(NC(=S)Nc2cccc(Br)c2)cc1 as the compound, how does the MIC (Staphylococcus aureus [1]) read?
**A.** The MIC was over 256 µg/mL.

**Q.** What about the MIC (Klebsiella pneumoniae) of the same compound?
**A.** Its MIC is over 256 µg/mL.

**Q.** What about the MIC [2] of the same compound?
**A.** Its MIC is over 256 µg/mL.

**Q.** What about the MIC [3] of the same compound?
**A.** Its MIC is 50 µg/mL.

**Q.** And the MIC (Proteus vulgaris)?
**A.** The MIC was over 256 µg/mL.

**Q.** And the MIC [4]?
**A.** The MIC was over 256 µg/mL.

**Q.** And the MIC [5]?
**A.** Its MIC is over 256 µg/mL.

**Q.** And the MIC (Pseudomonas aeruginosa [6])?
**A.** Its MIC is over 256 µg/mL.

**Q.** What about the MIC (Escherichia coli) of the same compound?
**A.** The MIC was over 256 µg/mL.

**Q.** And the MIC [7]?
**A.** The MIC was 50 µg/mL.

**Q.** And the MIC (Staphylococcus aureus [8])?
**A.** Its MIC is over 256 µg/mL.

**Q.** And the MIC (Pseudomonas aeruginosa [9])?
**A.** The MIC was over 256 µg/mL.

**Q.** What does the source list for COc1ccc(NC(=S)Nc2ccccc2Br)cc1?
**A.** MIC (Staphylococcus aureus [1]): > 256 µg/mL; MIC (Klebsiella pneumoniae): > 256 µg/mL; MIC [2]: > 256 µg/mL; MIC [3]: 50 µg/mL; MIC (Proteus vulgaris): > 256 µg/mL; MIC [4]: > 256 µg/mL; MIC [5]: > 256 µg/mL; MIC (Pseudomonas aeruginosa [6]): > 256 µg/mL; MIC (Escherichia coli): > 256 µg/mL; MIC [7]: 50 µg/mL; MIC (Staphylococcus aureus [8]): > 256 µg/mL; MIC (Pseudomonas aeruginosa [9]): > 256 µg/mL

**Q.** Which MIC (Staphylococcus aureus [1]) does the source give for COc1ccc(NC(=S)Nc2ccc(Br)cc2)cc1 here?
**A.** The MIC was over 256 µg/mL.

**Q.** What about the MIC (Klebsiella pneumoniae) of the same compound?
**A.** The MIC was over 256 µg/mL.

**Q.** What about the MIC [2] of the same compound?
**A.** Its MIC is over 256 µg/mL.

**Q.** And the MIC [3]?
**A.** The MIC was 25 µg/mL.

**Q.** What about the MIC (Proteus vulgaris) of the same compound?
**A.** Its MIC is over 256 µg/mL.

**Q.** And the MIC [4]?
**A.** The MIC was over 256 µg/mL.

**Q.** And the MIC [5]?
**A.** The MIC was over 256 µg/mL.

**Q.** What about the MIC (Pseudomonas aeruginosa [6]) of the same compound?
**A.** The MIC was over 256 µg/mL.

**Q.** And the MIC (Escherichia coli)?
**A.** The MIC was over 256 µg/mL.

**Q.** What about the MIC [7] of the same compound?
**A.** Its MIC is 25 µg/mL.

**Q.** And the MIC (Staphylococcus aureus [8])?
**A.** The MIC was over 256 µg/mL.

**Q.** And the MIC (Pseudomonas aeruginosa [9])?
**A.** The MIC was over 256 µg/mL.
